The values below come from ChEMBL document CHEMBL1121659 (J Med Chem, 1981).

The structures appear in SMILES notation.

Data set [1] is described as follows: Compound was evaluated for the average apparent volume of distribution when administered through intravenous route. The data set is classed as ADME, organism-based. The conditions noted are these: in vivo, read-out: Vd app. In a few lines: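 Male Wistar rats under pentobarbital (25 mg/kg ip) received [14C] compound 5 mg/kg iv in propylene glycol–0.1 N NaOH (1:1). Dosing was by jugular infusion, or by tail vein for later time points.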

Data set [2] relates to Mus musculus. The data set is described as follows: Time to first twitch in intravenous pentylenetetrazole test in mice at 200 mg/kg for 30 h time of test. The class given is functional. In a few lines:
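Carworth Farm No. 1 mice (average 20 g) were dosed ip. At set times afterwards, 0.5% pentylenetetrazol in heparinized saline was infused into the tail vein at 0.34 mL/min. Time to first twitch was recorded in individual mice, with observation to 240 s.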

Data set [3] is described as follows: Compound was evaluated for the tissue levels after 1 hour of administration of 5 mg/kg through intravenous route, the given data is tissue/plasma ratios heart. The class given is ADME, organism-based. Details: dose 5 mg/kg, route intravenous. In a few lines: (§1)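 Anesthetized male Wistar rats received [14C] compound 5 mg/kg by slow jugular infusion in propylene glycol–0.1 N NaOH (1:1). Tissues were taken at 1 h, four per group, rinsed, blotted and weighed. Fat, muscle and red cells were combusted directly, other organs after EtOH homogenization. Tissue/plasma 14C ratios were computed.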

A short description of data set [4]: Compound was evaluated for the toxicity in mouse on 7 th day when administered through Oral route. The conditions noted are these: in vivo. The data set is classed as organism-based. In outline:
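Male Swiss Webster mice (20–40 g) dosed in propylene glycol (10–20 mL/kg), ip at 10, 20, 50, 100 and 200 mg/kg or po at 100 and 200 mg/kg. Ten mice per dose level, observed for toxicity for 1 week. LD50 taken at 7 days.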

For data set [5], the system named is Mus musculus. In words: Compound was evaluated for the neurotoxicity after intraperitoneal administration at 48 hours. The class given is organism-based. The settings on record: in vivo, ip. In a few lines: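 Rotarod ataxia test in Carworth Farm No. 1 mice, run by the ADD program. Dosed ip in aqueous 30% PEG 400. Neurological deficit scored at 24 and 48 h after doses up to 1000 mg/kg.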

A short description of data set [6]: Compound was evaluated for the cumulative excretion rate in rats at the dose 10 mg/kg, intraperitoneally for 18 days through feces. The data set is classed as ADME, organism-based. The arrangement: dose 10 mg/kg, route intraperitoneal. The conditions noted are these: rat, faeces, ip, read-out: Excretion. In a few lines:
(§2)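 Four male Wistar rats were dosed with [14C] compound at 10 mg/kg ip in propylene glycol (5 mL/kg). Urine and feces were collected at 3-day intervals for 18 days. Fecal EtOH homogenates were combusted and counted. Daily fecal rate for the 0–3 day interval was corrected for gastrointestinal transit time (about 18 h).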

Data set [7] can be described thus: Compound was evaluated for the in rats after the dose of 5 mg/kg intravenously, at the dose 4 hour biliary excretion. The class given is ADME, organism-based. Details: dose 5 mg/kg, route intravenous. The conditions noted are these: rat, bile, iv, read-out: Excretion. In outline:
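Three male rats with jugular cannulae, body temperature held at 37–38 °C, received [14C] compound 5 mg/kg by 3–5 min infusion in propylene glycol–ethanol–0.1 N NaOH (4:1:5, 1 mL/kg). Bile was collected in two 30-min periods, then hourly up to 4 h, and counted. Bile volume was also determined.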

For data set [8], the system named is Mus musculus. The data set is described as follows: Time to first twitch in intravenous pentylenetetrazole test in mice at 750 mg/kg for 48 hr time of test. The data set is classed as functional. In a few lines:
(§3)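 Carworth Farm no. 1 mice (av wt 20 g) given the compound ip; at the designated time afterwards, 0.5% pentylenetetrazol in heparinized saline was infused into the tail vein at 0.34 mL/min. Time to first twitch (minimal excitation) was recorded for individual mice, observed up to 240 s.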

A short description of data set [9]: Compound at the dose 10 mg/kg administered intraperitoneally was evaluated for the excretion rate in rats in 7 days through feces. The data set is classed as ADME, organism-based. Details: dose 10 mg/kg, route intraperitoneal. The conditions noted are these: rat, faeces, ip, read-out: Excretion. In outline: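 Male Wistar rats (150–330 g) in individual metabolic cages received [14C] compound 10 mg/kg ip in propylene glycol (5 mL/kg), n=4. Urine and feces were collected for 7 days. Urine was diluted with EtOH and counted directly. Fecal EtOH homogenates were dried, combusted and counted as trapped 14CO2.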

Data set [10] is described as follows: Compound was evaluated for the tissue levels after 1 hour of administration of 5 mg/kg through intravenous route, the given data is tissue/plasma ratios red cells. The data set is classed as ADME, organism-based. Details: dose 5 mg/kg, route intravenous. In outline:
as §1

The nature of data set [11]: Compound was evaluated for the cumulative excretion rate in rats at the dose 10 mg/kg, intraperitoneally for 18 days through urine. The data set is classed as ADME, organism-based. The arrangement: dose 10 mg/kg, route intraperitoneal. The settings on record: rat, ip, read-out: Excretion. In a few lines:
as §2

A short description of data set [12]: Compound was evaluated for the biological half life of elimination in feces. The settings on record: faeces. The class given is ADME, tissue-based.
For data set [13], the system named is Mus musculus. The data set is described as follows: Time to first twitch in intravenous pentylenetetrazole test in mice at 750 mg/kg for 24 hr time of test. The data set is classed as functional. In a few lines:
as §3

As a reminder, the Kp is the ratio of the level in a tissue or fluid to that in plasma or blood. As a reminder, the LD50 is the dose at which mortality reaches 50%. A lower LD50 goes with greater toxicity. The term half-life denotes the time needed for the level to fall by half in the phase considered. Higher therefore signals slow loss.

As to `O=C1NC(=O)C(c2ccc(C(F)(F)F)cc2)(c2ccc(C(F)(F)F)cc2)N1`, the Vd in data set [1] was found to be 0.42 L/kg. For the same molecule, the Time turned out to be 29.6 s in data set [2], 71 s in data set [8] and 26.6 s in data set [13]. The partition ratio (Kp) at 1 h in data set [3] is 0.66; in data set [10], 0.12. For the same molecule, in data set [4], the 50% lethal dose (LD50) at 7 days came to 100 mg/kg. The Toxic dose in data set [5] came out at 1000 mg/kg. In addition, the dose excreted at 432 h in data set [6] came to 94%; in [11], 0.25%. For the same molecule, the dose excreted at 4 h in data set [7] stood at 0.5%. Also, in [9], the dose excreted at 168 h amounted to 67%. This molecule also gave a half-life in [12] of 93.6 h.
